Compound activity as filed in PubChem.
eIF4H inh: human eIF4H binding inhibitors, primary screen, translation initiation inhibitor project, biochemical, uHTS, fluorescence polarization | Eukaryotic translation initiation factor 4H (Homo sapiens), Q15056 | eIF4H fluorescence polarization binding assay | inhibition, % at 35 µM | 290,000 tested, 0.94% active | AID 2012, 2009;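 also: calls also rest on retests at 20 µM and on dose response follow-up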
FID counter: compounds displacing fluorescent DNA intercalator, primary screen, artefact control for HCV NS3 helicase inhibitor project, biochemical, FID fluorescence; 290,000 tested, 0.17% active; DNA fluorescent intercalator displacement; inhibition, % at 7.9 µM; AID 1845, 2009; in the data active = inhibition above about 37%;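 also: 0% = vehicle and 100% = reference compound; higher means more ethidium bromide displaced from hairpin DNA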
PABP polyA inh: PABP poly(A) RNA binding inhibitors, primary screen, biochemical, fluorescence polarization, uHTS; Polyadenylate-binding protein 1 (Homo sapiens), P11940; 290,000 tested, 1% active; inhibition, % at 35 µM;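 also: calls also rest on retests at 20 µM and on dose response follow-up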
HCV core dimer: inhibitors of HCV core protein dimerization, primary screen, biochemical, TR-FRET, high-throughput | TR-FRET GST/Flag-core106 dimerization, 1536-well | inhibition, % at 5 µM | 300,000 tested, 0.33% active;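 active = inhibition above the mean of all tested compounds plus 3 SD, set per screening campaign, cut at about 45% in these data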
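Assay system: Tagged HCV core106 pair (GST and Flag) | Buffer or medium: KF-containing HEPES buffer, pH 7.45, DTT, CHAPS, BSA | Also added: Eu donor and XL665 acceptor anti-tag antibodies | Dosing: One concentration, 5 µM, in 0.5% DMSO | Timing: 4 h at 22.5 °C | Technique: TR-FRET 671 and 617 nm emission | Repeats: Singlicate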
PABP1 MLLE inh: inhibitors of PABP1 MLLE–PAM2 peptide binding, primary screen, biochemical, fluorescence polarization, FITC-PAM2, GST-MLLE. Polyadenylate-binding protein 1 (Homo sapiens), P11940. inhibition, % at 20 µM. 360,000 tested, 0.36% active. AID 588489, 2011; in the data active = inhibition above about 35%, passing the limit was not always enough;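 also: plate controls were DMSO wells with GST-MLLE for no effect and wells lacking GST-MLLE protein for full effect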
HCV NS3 hel inh: inhibitors of HCV NS3 helicase, primary screen, biochemical, Cy5 molecular beacon fluorescence. AID 1800, 2009. 290,000 tested, 0.56% active. inhibition, % at 10.9 µM. Hepatitis C virus NS3 helicase. NS3 helicase DNA unwinding;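 active = inhibition above the mean of all tested compounds plus 3 SD, set per campaign, cut at about 35% in these data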;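 also: 0% = DMSO wells and 100% = thioflavine S control wells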
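Measured by: Cy5 fluorescence, 0 and 60 min reads / Assay system: NS3 helicase fragment of HCV / Control set: low DMSO, high thioflavine S at 110 µM / Times: 1 h reaction at 25 °C, ATP-initiated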
Numbers without * were called inactive; ? = inconclusive; . = not tested or not shown; + = active, no number. Only some compounds are listed: those with a hit (about 2% of all), similar ones and a draw of the others. Unless noted, no rule for the calls is given here.

SMILES | eIF4H inh | FID counter | PABP polyA inh | HCV core dimer | PABP1 MLLE inh | HCV NS3 hel inh
O=C(NCc1ccccc1)c1ccc2nc(-c3ccco3)c(-c3ccco3)nc2c1 | 107.6* | -6.7 | 83.3* | 72.7* | 18.5 | 23.8
COc1cc2[nH]c(=S)n(NC(=O)c3ccccc3)c(=O)c2cc1OC | 2.5 | 3.4 | 5.0 | -0.8 | 35.7* | 3.0
O=C(CSc1ccc(-c2ccncc2)nn1)c1ccccc1 | -7.8 | -13.6 | -4.4 | 0.2 | 37.7* | 2.8
O=c1oc2ccccc2nc1/C=C(O)/C=C\c1ccccc1 | 5.4 | -8.6 | 22.1 | 50.2* | -13.8 | 34.5
CN(C)c1ccc(/C=C/c2ccc3ccccc3[n+]2C)cc1 | -15.9 | 41.7* | -11.4 | -71.5 | -182.8 | -3.1
Cc1ccc(C(=O)NCC(=O)N2CCC(Cc3ccccc3)CC2)cc1 | -2.5 | -35.8 | -3.7 | -5.3 | -7.4 | 7.6
CNc1ccc(Br)cc(C(=O)/C=C/c2cccc(OC)c2OC)c1=O | 22.6 | -27.8 | -5.9 | 0.1 | -42.9 | 32.4
CC(NC(=O)Cc1cccs1)c1ccc2c(c1)OCO2 (centres undefined) | 11.3 | -0.9 | 8.3 | 5.7 | 11.9 | -7.0
Cc1ccc(OC(=O)COc2ccccc2C)c(-n2nc3ccccc3n2)c1 | 6.8 | -1.4 | -3.6 | 1.4 | 53.4* | 0.4
O=C(CNC(=O)/C=C/c1ccco1)N=Nc1c(O)[nH]c2ccccc12 | 88.0* | -25.3 | 57.2* | 12.6 | 8.8 | 19.4
CC(C)C1OC2c3cccc4cccc(c34)C2N1c1ccccc1 (centres undefined) | 105.4 | -1.5 | -5.4 | -1.6 | 43.9* | -2.7
CCN(CC(=O)Nc1c(F)cccc1F)C(=O)CNC(=O)c1ccc2ccccc2c1 | . | . | . | . | 2.4 | .
O=C(Nc1cccc2ccccc12)N1CCN(c2ccccc2)CC1 | -0.5 | 0.5 | -8.1 | -0.1 | 13.5 | 1.7
Cc1ccc(/C=N/n2c(C3CCCCC3)n[nH]c2=S)cc1 | 9.6 | -37.9 | 4.0 | -17.1 | -71.5 | 1.9
CCN1C[C@@H]2[C@@H]3C(=O)N(C)C(=O)[C@@H]3[C@](C)(C1=O)N2C(=O)c1ccc(F)cc1 | . | . | . | . | -3.5 | .
CCCN(CCC)CCCNC(=O)c1cc2cc3ccc(OC)cc3nc2o1 | -11.6 | 37.4* | -3.9 | -1.7 | 6.7 | 10.2
C=CC[n+]1c(-c2ccc(OC)cc2)csc1NNC(=O)Nc1ccccc1 | 69.5* | 4.5 | 69.7* | 8.0 | -50.6 | 10.2
CCN1CCN(c2nc3ccccn3c(=O)c2C=O)CC1 | 41.1 | -2.2 | 34.1 | 3.9 | 12.8 | -1.1
Cc1occc1-c1nnc(-c2cc([N+](=O)[O-])cc([N+](=O)[O-])c2)o1 | 25.2 | -0.1 | 6.8 | 49.0* | 1.5 | 5.5
O=C(NCCOc1cccc2cccnc12)c1cccs1 | + | -10.2 | 52.2* | 3.7 | 16.9 | -2.8
CC(C)(C)CC(C)(C)NC(=S)Nc1ccc(S(=O)(=O)N2CCOCC2)cc1 | -1.7 | -20.1 | 7.2 | 6.4 | 19.9 | 5.0
COc1ccc(C(=O)CSc2ccc(-c3ccccc3)nn2)cc1 | -11.5 | -6.9 | -0.8 | 10.1 | 5.5 | 2.7
CSC1=N/C(=C\c2ccc(Br)o2)C(=O)S1 | 57.3* | -3.0 | 16.3* | 33.7 | 0.4 | 19.6
COc1ccc(CN2CCC(=O)N([C@H](CO)c3ccccc3)CC2)cc1 | 1.7 | -18.2 | -7.8 | -8.4 | -8.2 | 10.9
CCCCCC(=O)N1C[C@H](n2cc(COC(=O)c3ccccc3)nn2)[C@@H](O)C[C@@H]1c1ccc(OC)cc1 | . | . | . | . | 10.1 | .
SMILES | eIF4H inh | FID counter | PABP polyA inh | HCV core dimer | PABP1 MLLE inh | HCV NS3 hel inh
CCOC(=O)c1c(-c2ccccc2)oc2ccc(OCC)cc12 | 2.8 | -4.0 | 0.9 | 1.4 | 5.6 | -3.3
Cc1nn(-c2cccc(Cl)c2)c2nc(-c3ccco3)cc(C(=O)O)c12 | 79.6* | 24.1 | 98.1* | 9.5 | 20.8 | -3.0
CCCOc1ccc2cc(C(=O)NCc3ccccc3)c(=O)oc2c1 | -2.0 | -15.6 | 6.2 | 58.3* | -2.6 | -0.8
N#Cc1cc2c([nH]c1=S)CCCCCC2 | -4.8 | 0.0 | 7.4 | 9.1 | 38.1* | 1.1
COc1ccc(C(=O)O/N=C/c2ccc(S(=O)(=O)c3ccc(Cl)cc3)nc2)cc1 | . | . | . | 1.1 | -11.5 | .
COC(=O)/C=C1\S/C(=N/N=C/c2ccco2)NC1=O | 60.8* | -7.3 | 83.2* | -6.3 | -5.8 | 22.8
CC(=O)NC(CC(=O)NC1CCCc2ccccc21)c1ccccc1 (centres undefined) | -11.6 | -13.8 | 5.4 | 8.1 | -7.4 | -5.7
Cc1cc(C)n(CC(=O)NNC(=O)COc2ccc(Br)cc2F)n1 | . | . | . | . | 101.4* | .
O=c1[nH]c(CN2CCc3ccccc3C2)nc2ccccc12 | -1.8 | -10.0 | 1.3 | -3.2 | 40.7* | -7.7
Cc1nnc(SCC2=C(C(=O)O)N3C(=O)C(NC(=O)Cn4nc(C(F)F)cc4C)C3SC2)s1 (centres undefined) | 19.5 | -22.5 | -5.7 | -0.3 | 25.4 | 17.9
COc1ccccc1CCNC(=O)CCn1nc(C)c2c(C)n(-c3ccccc3)nc2c1=O | -12.3 | -49.4 | 1.9 | 7.7 | 6.4 | 1.0
Cn1c(=O)c2c(=O)cc(N)[nH]c2n(C)c1=O | 44.4 | -2.6 | 39.1 | -1.2 | 43.3* | -4.1
COc1cc(-c2noc(C)c2/C=C/c2ccc(C(=O)O)cc2)cc(OC)c1OC | 100.4* | -36.4 | 66.4* | -4.5 | 4.7 | 23.2
Cc1ccc(-c2cc(C(=O)Nc3ccccn3)c3ccccc3n2)o1 | 46.4 | -2.4 | -2.3 | 64.3* | 1.1 | 22.4
Cc1noc(C)c1CSCC(=O)OCC(=O)Nc1sccc1C#N | 58.4* | 1.9 | 73.7* | 13.7 | 0.0 | 5.0
CC(=O)NCCN=C(C)c1sc2ccccc2c1O | 0.4 | 6.6 | 1.1 | -18.3 | 35.2* | 3.4
COc1ccc([C@H]2CN(c3ccc(OC)cc3)C(=O)[C@@H]2CC(=O)Nc2ccc(Br)cc2)cc1 | . | . | . | . | 16.7 | .
CCOC(=O)Cc1csc(N/N=C/c2ccccc2)n1 | 5.6 | -15.2 | 5.5 | -1.9 | -25.3 | 0.8
Cc1c(N=Cc2cc3c(cc2[N+](=O)[O-])OCO3)cccc1[N+](=O)[O-] | . | . | . | 0.8 | 24.0 | .
C#CCOc1ccc(CNC[C@H]2O[C@@H](n3ccc(=O)[nH]c3=O)[C@H](O)[C@@H]2O)cc1 | . | . | . | . | -9.6 | .
CCCC(=O)Nc1ccc(C(=O)N/N=C/c2ccc([N+](=O)[O-])o2)cc1 | 75.4 | -6.5 | 7.3 | -1.4 | -0.7 | 28.6
